# HSP90 inh = HSP90 refolding inhibition in rabbit reticulocyte lysate | actives 0.91% (n = 290,000) | inhibition, % at 5.6 µM | luciferase refolding luminescence, 3 h;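 active = inhibition above the screen-wide mean plus 3 SD, computed separately per campaign, cut at about 16% in these data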;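 note: 0% = DMSO wells and 100% = 60 µM geldanamycin wells; inhibitors lower the luminescence because luciferase stays unfolded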
# HSF1 activator = increases HSF-1 driven luciferase reporter signal; NIH3T3-HGL HSF-1 luciferase reporter, MG132, 8 h; 100% = twice DMSO control signal; activation, % at 9 µM; actives 1.7% (n = 300,000); AID 504408;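 active = mean replicate activation of at least 50% with a set share of replicates each reaching 50%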;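 note: 0% = median of the neutral control wells and 100% = twice that signal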
# Tb hexokinase = blocks Trypanosoma brucei hexokinase 1 activity; recombinant TbHK1, G6PDH-coupled NADH A340; inhibition, % at 10 µM; actives 0.11% (n = 220,000);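 active = inhibition of 50% or more in the single-dose primary screen; inactive = inhibition below 50%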
# HKDC1 inh = blocks human hexokinase HKDC1 activity; recombinant HKDC1, G6PDH/diaphorase resazurin coupled fluorescence; Q2TB90; inhibition, % at 20 µM; AID 493160; actives 0.16% (n = 340,000);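 active = inhibition above about 35% when tested at 20 µM, limit read from the data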;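 note: plate controls were DMSO wells with enzyme for no effect and DMSO wells lacking enzyme for full effect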
# Target sequence (Q2TB90 whole entry, looked up): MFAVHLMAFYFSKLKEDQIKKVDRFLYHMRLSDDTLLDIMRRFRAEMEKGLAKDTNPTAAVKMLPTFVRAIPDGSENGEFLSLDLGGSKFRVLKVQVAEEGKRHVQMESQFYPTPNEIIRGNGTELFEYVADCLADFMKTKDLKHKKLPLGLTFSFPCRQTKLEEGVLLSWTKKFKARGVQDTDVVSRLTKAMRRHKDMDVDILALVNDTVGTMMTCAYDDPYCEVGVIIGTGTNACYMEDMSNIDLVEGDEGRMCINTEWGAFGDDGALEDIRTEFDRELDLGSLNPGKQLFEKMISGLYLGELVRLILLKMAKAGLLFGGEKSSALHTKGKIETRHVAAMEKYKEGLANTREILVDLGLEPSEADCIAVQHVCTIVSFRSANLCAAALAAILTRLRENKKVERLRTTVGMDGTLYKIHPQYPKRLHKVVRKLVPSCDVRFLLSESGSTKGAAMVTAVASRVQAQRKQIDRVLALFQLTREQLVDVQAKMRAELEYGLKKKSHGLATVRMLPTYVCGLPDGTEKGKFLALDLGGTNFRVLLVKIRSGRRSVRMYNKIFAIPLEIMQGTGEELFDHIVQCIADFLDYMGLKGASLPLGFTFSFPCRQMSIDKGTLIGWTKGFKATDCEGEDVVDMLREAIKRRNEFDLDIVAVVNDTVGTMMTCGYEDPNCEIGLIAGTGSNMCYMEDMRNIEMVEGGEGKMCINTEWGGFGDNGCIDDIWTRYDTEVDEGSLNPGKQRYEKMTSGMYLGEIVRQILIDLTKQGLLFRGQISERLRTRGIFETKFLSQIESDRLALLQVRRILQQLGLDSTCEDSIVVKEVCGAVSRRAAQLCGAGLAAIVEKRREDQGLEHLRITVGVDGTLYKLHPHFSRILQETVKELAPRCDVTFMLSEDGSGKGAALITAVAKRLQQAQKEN
#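 Assay system: recombinant HKDC1 hexokinase; detection: coupled resazurin fluorescence, excitation 525 nm, emission 613 nm; benchmarks: DMSO-plus-enzyme-mix negative control, buffer-substituted positive control; compound dosing: single 20 µM dose; schedule: 90 min at room temperature in dark; also added: glucose plus 1 mM ATP as hexokinase substrates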
# Hsp70 act = switches on Hsp70 transcription; HeLa Hsp70 promoter luciferase reporter, luminescence; scaled: vehicle 0, proteasome-inhibitor control 100%; activation, % at 10 µM; actives 0.04% (n = 200,000);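 active = activation above the mean across all tested compounds plus 3 SD, cutoff set per campaign, cut at about 5.5% in these data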;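 note: 100% = MG132 at 30 µM as the positive control and 0% = DMSO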
# HSF1 inhib = HSF1 inhibition. activity change, negative = inhibition, % at 7.5 µM (by protocol). NIH3T3-HGL HSE-luciferase, MG132-induced, luminescence 8 h; stronger effect = lower value. actives 0.77% (n = 300,000);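 active = more than half of replicate wells show activity change below -50%, luminescence cut by over half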;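 note: luciferase reports HSF-1 transcriptional activity via heat shock element; 0% = median of DMSO wells and -100% = zero luminescence signal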
# HKDC1 act conf2 = confirmation of human HKDC1 activators; shares compounds with HKDC1 inh; recombinant HKDC1, G6PDH/diaphorase resazurin fluorescence; stronger effect = lower value; inhibition, % at 20 µM; actives 14% (n = 740); AID 504708;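 active = inhibition at or below a set negative limit, negative inhibition meaning the enzyme was activated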
# * marks the source's active call; other numbers are inactive results; . = no result shown. The list is not random: actives were taken first. Their share in the collection is about 3.1%.
SMILES,HSP90 inh,HSF1 activator,Tb hexokinase,HKDC1 inh,Hsp70 act,HSF1 inhib,HKDC1 act conf2
O=C(NCc1nnc(SCC(=O)N2CCN(c3ccccc3)CC2)o1)c1c(F)cccc1F,2.4,9.5,.,-6.2,.,-2.6,.
COc1cccc(C(=O)OC(C)C(=O)NCC2CCCCC2)c1 (configuration not stated),.,.,.,-0.6,.,.,.
O=C1C(N2CCOCC2)=C(n2nnc3ccccc32)C(=O)c2ccccc21,40.5*,48.0,-11.3,43.3*,0.2,33.3,54.8
CCN1CCN(C(=O)c2ccc(COc3ccc(Cl)cc3)o2)CC1,-2.6,31.0,3.3,2.4,-0.2,6.8,.
O=c1cc(O)c2sc(Nc3ccc(Cl)c(F)c3)nc2[nH]1,9.1,-25.4,-21.2,38.8*,.,-11.6,-8.0
CCOc1ccccc1NC(=S)N1CCN(c2cccc(OC)c2)CC1,-0.8,-0.5,.,-5.9,.,-8.4,.
CCN(CC)CCOC(=O)c1ccc([N+](=O)[O-])cc1,0.4,-20.5,-3.1,0.6,.,-6.4,.
COCCN1C=C2C(=O)C(C)(OC(=O)CCC(=O)OC)C(=O)C(Br)=C2C=C1c1ccc(OC)cc1 (configuration not stated),.,-31.3,.,38.5*,.,-18.4,-4.3
CCOc1ccc(C2=CC(=O)C[C@H](c3ccc(OC)cc3)C2)cc1,.,.,.,0.7,.,.,.
ONC(=Nc1ccccc1Cl)c1c(F)cccc1F,.,11.6,.,-2.6,.,-3.7,.
CSc1ccccc1NC(=O)CN(C)C(=O)C1CC(=O)N(C(C)c2ccccc2)C1 (configuration not stated),.,.,.,2.6,.,.,.
Cc1nc2c(O)c3c(c(O)c2nc1C)C1C=CC3CC1,.,.,.,82.0*,.,.,89.5
Clc1cccc(Cl)c1C[n+]1ccc2ccccc2c1,-1.1,3.7,.,1.2,.,2.2,.
Cc1ccccc1Nc1nc(N)nc(CSc2nnc3sc4ccccc4n23)n1,1.9,16.6,-2.6,35.9*,0.1,2.3,33.3
CN(CC(=O)Nc1cccc(F)c1)C(=O)CC1CCCCC1,.,-0.4,.,-3.9,.,-5.1,.
O=C(O)c1ccc2c(c1)C(=O)N(c1cccc(-c3nc4ccccc4s3)c1)C2=O,-3.3,38.7,-13.3,33.5,-0.2,-1.1,-10.6
Cc1cc(C)c(C)c(S(=O)(=O)N2CCN(C(=O)c3ccccc3OCc3c(C)noc3C)CC2)c1C,.,.,.,-0.8,.,.,.
CN(c1ncnc(N)c1[N+](=O)[O-])C1CCCCC1,-2.9,-44.7,.,-5.8,.,-40.3,.
CCOc1ccc2nc3cc(N=Nc4ccc(N)nc4N)ccc3c(N)c2c1,.,.,.,37.3*,.,.,-31.4
O=C(O)CCc1nc(-c2cccs2)no1,1.6,-0.7,-3.9,-0.6,-0.3,1.2,.
COc1ccc(CCNC(=O)C2Cc3ccccc3C(=O)O2)cc1 (configuration not stated),-2.8,4.4,0.2,-1.8,0.2,-4.3,.
COc1ccc(NC(=O)c2sccc2-n2cccc2)cc1,3.1,32.4,-3.5,5.1,-0.3,1.3,.
CC(C)C[C@H](NC(=O)OC(C)(C)C)C(=O)N[C@@H](CO)[C@H](O)[C@@H]1C[C@@H]1C(=O)NC1CCCCC1,-2.1,-8.2,.,0.3,.,-6.7,.
COC(=O)CCC(=O)OC1(C)C(=O)C2=CN(c3ccc(OC)cc3)C(c3ccc(OC)cc3)=CC2=C(Br)C1=O (configuration not stated),.,6.3,.,35.0,.,-2.5,8.0
O=C(CNC(=O)/C=C/c1ccco1)N=Nc1c(O)[nH]c2ccccc12,1.6,-11.1,.,50.7*,.,0.0,39.0
SMILES,HSP90 inh,HSF1 activator,Tb hexokinase,HKDC1 inh,Hsp70 act,HSF1 inhib,HKDC1 act conf2
CCCc1nc2c(c(=O)c3ccccc3n2C)c(=O)n1-c1ccc(F)cc1,3.7,-9.8,-4.4,51.1*,-0.1,-4.4,58.5
Cn1ccnc1SCC(=O)NC1CCCCC1,1.4,.,1.0,-0.2,-0.1,.,.
CCOc1ccc(NC(=O)c2cccc(NC(=O)c3ccccc3)c2)cc1,2.7,7.9,.,5.9,.,-1.5,.
O=S(=O)(c1ccc(Cl)c(NC(=S)N/N=C/c2c(F)cccc2F)c1)N1CCOCC1,4.8,17.7,-11.6,4.0,-0.3,-9.5,.
COc1cc2c3c(n(C)c(=O)c2cc1OC)-c1cc2c(cc1C3=O)OCO2,.,.,.,-2.9,.,.,.
CCc1nc(CNC(=O)C2CCC(=O)N(Cc3ccccc3F)C2)no1 (configuration not stated),3.4,3.8,.,-1.8,.,-5.3,.
Cc1ccc(S(=O)(=O)N2[C@@H](c3cccc(Cl)c3)C(C(=O)O)=CC[C@H]2c2ccc3c(c2)OCO3)cc1,.,.,.,-2.0,.,.,.
O=C(CCl)N(c1ccc(Cl)cc1)c1c[nH]c2ccccc12,7.9,-93.3,-1.3,40.8*,-0.3,-92.8*,5.8
CCCc1c(C(=O)N/N=C/c2cccc(OCc3ccc(F)cc3)c2)nnn1-c1nonc1N,-1.0,19.4,.,1.8,.,7.1,.
Cn1c(O)c(N=NC(=O)c2ccccc2O)c2ccccc21,-0.3,19.9,-28.2,-1.6,-0.1,23.2,.
N#CC1=C(N)Oc2c(oc(CO)cc2=O)C1c1ccsc1 (configuration not stated),-3.2,6.9,-1.5,4.9,-0.3,-4.4,.
C/C(=N\NC(=O)c1c(C)nc2ccccn12)c1ccc(O)cc1O,-3.9,12.1,.,-45.1,.,-12.1,-8.4
CC1CCN(C(=O)c2nc[nH]c2C(=O)N2CCC(C)CC2)CC1,.,.,.,0.7,.,.,.
NC1=CC(=O)C(=O)c2ccccc21,.,.,.,49.4*,.,.,48.7
Cc1[nH]c2ccccc2c1C(=O)/C=C\c1ccccc1Cl,1.1,46.0,-5.8,-4.5,-0.3,42.7,.
Oc1ccc(C[C@H]2CNC(=S)N2CC2CCCN2C[C@H](Cc2ccc(O)cc2)N2C[C@H](Cc3ccc(O)cc3)N(CC3CCCCCC3)C2=S)cc1 (some centres not stated),.,.,.,0.7,.,.,.
COc1ccccc1OCC(=O)NCC1CCCN(Cc2cnn(C(C)C)c2)C1 (configuration not stated),-2.2,5.2,.,-6.4,.,1.4,.
CC1CCc2c(c3ccccc3n2C(=O)CCl)C1 (configuration not stated),5.9,1.6,.,45.6*,.,-3.5,-11.2
COc1ccccc1C1=NNC(=Nc2cccc(S(=O)(=O)N(C)C)c2)SC1,-0.3,-43.8,-8.7,-201.8,-0.2,-42.6,-176.7*
COCCNCc1ccccc1[N+](=O)[O-],.,.,.,4.8,.,.,.
O=C1C=CC(=O)c2c(O)c(N3CCN(CCO)CC3)c(Cl)c(O)c21,.,.,.,32.1,.,.,10.2
CC(C)CNC(=O)COC(=O)CNC(=O)c1cc(Cl)cc([N+](=O)[O-])c1,1.2,-3.8,-4.6,-51.8,-0.4,-11.7,-24.3
O=S(=O)(CCSc1nc2ccccc2s1)c1nc2ccccc2s1,1.5,94.5*,-15.5,39.0*,-0.4,62.0,-0.1
CCC1c2ccc(C)n2CCN1C(=O)Nc1ccc(F)cc1 (configuration not stated),3.3,13.8,-10.1,-5.6,0.1,10.2,.
Cc1ccc(N=Nc2ccc(O)c3ncccc23)cc1C,1.4,-55.2,-5.1,-43.2,-0.3,-51.4*,-40.4*
